Converted amounts (≈) assume the structure as drawn. The source made the active and inactive calls. The rule behind the calls is not given here.
What was measured:
Homo sapiens = species on record: Homo sapiens; experiment: Inhibition of TEL-fused cKIT L567P mutant (unknown origin) expressed in mouse BA/F3 cells assessed as cell growth inhibition after 72 hrs by cell titer-glo assay; assay type: cell-based
Summary of the method: (§1)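 Cells seeded at 3000 per well and exposed to serial compound dilutions for 72 h. Viability read by CellTiter-Glo luminescence and normalised to DMSO controls; mean of three independent measurements. BaF3 lines kept IL-3-free in RPMI 1640/10% FBS after retroviral transduction and puromycin selection. GIST lines grown in DMEM/10% FBS.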

[1] = target: T1, Mast/stem cell growth factor receptor Kit (Homo sapiens, UniProt P10721); experiment: Inhibition of TEL-fused cKIT (unknown origin) expressed in mouse BA/F3 cells assessed as cell growth inhibition after 72 hrs by cell titer-glo assay; assay type: cell-based
[2] = test system: Mast/stem cell growth factor receptor Kit (Homo sapiens), P10721 [T670I]; experiment: Inhibition of TEL-fused cKIT T670I mutant (unknown origin) expressed in mouse BA/F3 cells assessed as cell growth inhibition after 72 hrs by cell titer-glo assay; assay type: cell-based; summary of the method: as §1
[3] = test system: Mast/stem cell growth factor receptor Kit (Homo sapiens), P10721 [N822K]; experiment: Inhibition of TEL-fused cKIT N822K mutant (unknown origin) expressed in mouse BA/F3 cells assessed as cell growth inhibition after 72 hrs by cell titer-glo assay; assay type: cell-based; summary of the method: as §1
[4] = test system: Mast/stem cell growth factor receptor Kit (Homo sapiens), P10721 [V559D,T670I]; experiment: Inhibition of TEL-fused cKIT T670I/V559D double mutant (unknown origin) expressed in mouse BA/F3 cells assessed as cell growth inhibition after 72 hrs by cell titer-glo assay; assay type: cell-based; summary of the method: as §1
[5] = target: Macrophage colony-stimulating factor 1 receptor (Homo sapiens) (UniProt P07333); experiment: Inhibition of partial length human CSF1R expressed in bacterial expression system assessed as activity remaining at 1 uM by kinome scan assay
[6] = target: Epithelial discoidin domain-containing receptor 1 (Homo sapiens) (UniProt Q08345); experiment: Inhibition of partial length human DDR1 expressed in bacterial expression system assessed as activity remaining at 1 uM by kinome scan assay
[7] = target: Proto-oncogene tyrosine-protein kinase receptor Ret (Homo sapiens) (UniProt P07949); experiment: Inhibition of partial length human RET expressed in bacterial expression system assessed as activity remaining at 1 uM by kinome scan assay
[8] = target: T1, Mast/stem cell growth factor receptor Kit; experiment: Inhibition of wild type cKIT autophosphorylation at Y823 in human GIST-T1 cells at 100 nM after 1 hr by Western blot analysis; assay type: cell-based
Summary of the method: (§2)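 GIST-T1 or GIST-5R cells in DMEM with 10% FBS were treated with serially diluted compound for 1 h. Cells were then lysed and analysed by western blotting.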

[9] = target: T2, Mast/stem cell growth factor receptor Kit (Homo sapiens, UniProt P10721, T670I); experiment: Inhibition of cKIT T670I mutant autophosphorylation at Y823 in human GIST-5R cells at 0.1 to 3 uM after 1 hr by Western blot analysis; assay type: cell-based; summary of the method: as §2
[10] = target: T2, Mast/stem cell growth factor receptor Kit; experiment: Inhibition of cKIT T670I mutant in human GIST-5R cells assessed as downregulation of AKT phosphorylation at S473 after 1 hr by Western blot analysis; assay type: cell-based; summary of the method: as §2
[11] = Solubility of the compound in PBS buffer at pH 7.4; assay type: physicochemical
Summary of the method: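 Solubility measured in PBS pH 7.4 and in pure water, reported as µg/mL.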

BaF3 [12] = experiment: Antitumor activity against TEL-fused cKIT T670I mutant expressing mouse BA/F3 cells allografted in nu/nu mouse assessed as tumor growth inhibition dosed daily via intaperitoneal route after 10 days; assay type: functional, organism-based
Summary of the method: (§3)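 Female nu/nu mice, 5 weeks old at purchase, given 1 million BaF3-TEL-cKIT-T670I cells in PBS/Matrigel 1:1 subcutaneously on the right flank. At tumour volume 200–400 mm3, randomised into groups of 7 and dosed IP daily for 10 days (25, 50, 100 mg/kg/d or vehicle: 0.5% methylcellulose/0.4% Tween80 in water). Tumour volume (W2×L/2) and body weight recorded daily.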

BaF3 [13] = experiment: Antitumor activity against TEL-fused cKIT T670I mutant expressing mouse BA/F3 cells allografted in nu/nu mouse assessed as tumor growth inhibition at 100 mg/kg/day, ip administered daily for 10 days; assay type: functional; conditions: 240 h, read-out: TGI; summary of the method: as §3
BaF3 [14] = experiment: Antiproliferative against mouse BA/F3 cells harboring TEL-fused cKIT T670I mutant allografted in nu/nu mouse assessed as tumor growth inhibition at 25 to 100 mg/kg, ip administered daily for 10 days by Ki-67 staining based microscopic analysis; assay type: functional, organism-based
Summary of the method: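 Tumours from BaF3-TEL-cKIT-T670I subcutaneous xenografts in nu/nu mice after 10 days of daily IP dosing (25–100 mg/kg/d). Sections underwent citrate pH 6.0 microwave antigen retrieval and casein block, then anti-Ki-67 mouse mAb 1:50 overnight at 4 °C. Detection with DAB and haematoxylin counterstain.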

[15] = test system: Mast/stem cell growth factor receptor Kit (Homo sapiens), P10721 [T670I]; experiment: Inhibition of partial length human cKIT T670I mutant expressed in bacterial expression system assessed as activity remaining at 1 uM by kinome scan assay

T1 sequence (P10721 whole entry, the tested form may be a part): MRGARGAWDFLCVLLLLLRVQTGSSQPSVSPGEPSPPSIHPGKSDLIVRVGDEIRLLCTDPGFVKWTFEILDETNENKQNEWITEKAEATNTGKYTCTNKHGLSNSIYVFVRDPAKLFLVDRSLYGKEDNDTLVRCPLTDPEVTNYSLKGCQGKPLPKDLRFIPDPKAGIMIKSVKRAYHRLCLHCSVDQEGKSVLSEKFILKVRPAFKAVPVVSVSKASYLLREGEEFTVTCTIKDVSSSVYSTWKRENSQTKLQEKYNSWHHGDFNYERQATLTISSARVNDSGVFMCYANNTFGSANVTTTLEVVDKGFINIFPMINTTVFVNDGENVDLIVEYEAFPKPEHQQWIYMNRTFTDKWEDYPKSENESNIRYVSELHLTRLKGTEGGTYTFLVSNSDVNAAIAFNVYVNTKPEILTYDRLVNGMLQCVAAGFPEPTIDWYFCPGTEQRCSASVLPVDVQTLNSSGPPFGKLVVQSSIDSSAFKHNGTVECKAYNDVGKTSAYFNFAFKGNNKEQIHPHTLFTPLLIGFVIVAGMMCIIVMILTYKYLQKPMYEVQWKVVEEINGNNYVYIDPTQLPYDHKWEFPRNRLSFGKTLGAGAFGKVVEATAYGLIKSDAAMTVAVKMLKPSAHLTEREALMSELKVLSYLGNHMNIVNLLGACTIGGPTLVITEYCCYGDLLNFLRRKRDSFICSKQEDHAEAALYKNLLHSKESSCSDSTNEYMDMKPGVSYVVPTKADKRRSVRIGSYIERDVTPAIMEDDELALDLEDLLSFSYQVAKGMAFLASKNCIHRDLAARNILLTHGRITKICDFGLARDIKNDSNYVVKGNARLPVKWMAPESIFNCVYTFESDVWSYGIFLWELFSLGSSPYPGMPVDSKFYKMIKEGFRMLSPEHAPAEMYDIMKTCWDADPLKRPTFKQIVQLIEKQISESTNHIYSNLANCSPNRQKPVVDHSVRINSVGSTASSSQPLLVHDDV
Chain of Mast/stem cell growth factor receptor Kit (Homo sapiens), P10721 [T670I] (P10721 whole entry T670I, the tested form may be a part): as the sequence (P10721 whole entry, the tested form may be a part) above, with T670I counted along it
T2 sequence (P10721 26-976 T670I limits assumed): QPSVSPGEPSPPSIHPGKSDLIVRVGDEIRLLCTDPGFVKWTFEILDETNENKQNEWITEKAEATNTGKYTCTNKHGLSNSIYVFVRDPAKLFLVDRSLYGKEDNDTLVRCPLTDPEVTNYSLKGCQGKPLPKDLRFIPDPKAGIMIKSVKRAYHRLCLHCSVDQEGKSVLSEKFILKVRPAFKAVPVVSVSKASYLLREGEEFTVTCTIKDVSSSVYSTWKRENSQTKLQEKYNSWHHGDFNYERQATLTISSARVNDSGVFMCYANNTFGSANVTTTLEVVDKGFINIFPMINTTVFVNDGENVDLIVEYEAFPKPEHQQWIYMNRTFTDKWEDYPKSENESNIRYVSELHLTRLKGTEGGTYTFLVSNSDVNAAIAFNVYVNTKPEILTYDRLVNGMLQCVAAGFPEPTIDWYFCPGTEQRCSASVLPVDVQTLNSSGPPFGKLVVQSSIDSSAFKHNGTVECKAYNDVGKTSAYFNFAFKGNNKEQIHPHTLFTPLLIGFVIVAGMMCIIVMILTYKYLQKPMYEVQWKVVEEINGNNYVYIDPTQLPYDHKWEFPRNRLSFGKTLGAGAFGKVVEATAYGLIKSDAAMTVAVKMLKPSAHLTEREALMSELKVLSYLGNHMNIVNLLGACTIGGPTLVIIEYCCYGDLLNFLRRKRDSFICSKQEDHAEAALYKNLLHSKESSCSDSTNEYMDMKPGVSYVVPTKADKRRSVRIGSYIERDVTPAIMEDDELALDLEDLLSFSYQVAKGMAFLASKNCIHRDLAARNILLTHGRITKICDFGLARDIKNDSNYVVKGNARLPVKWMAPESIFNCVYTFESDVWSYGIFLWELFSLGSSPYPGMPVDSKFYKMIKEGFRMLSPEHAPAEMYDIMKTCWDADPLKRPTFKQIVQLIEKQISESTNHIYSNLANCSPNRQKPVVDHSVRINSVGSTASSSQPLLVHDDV
Chain of Proto-oncogene tyrosine-protein kinase receptor Ret (Homo sapiens) (P07949 whole entry): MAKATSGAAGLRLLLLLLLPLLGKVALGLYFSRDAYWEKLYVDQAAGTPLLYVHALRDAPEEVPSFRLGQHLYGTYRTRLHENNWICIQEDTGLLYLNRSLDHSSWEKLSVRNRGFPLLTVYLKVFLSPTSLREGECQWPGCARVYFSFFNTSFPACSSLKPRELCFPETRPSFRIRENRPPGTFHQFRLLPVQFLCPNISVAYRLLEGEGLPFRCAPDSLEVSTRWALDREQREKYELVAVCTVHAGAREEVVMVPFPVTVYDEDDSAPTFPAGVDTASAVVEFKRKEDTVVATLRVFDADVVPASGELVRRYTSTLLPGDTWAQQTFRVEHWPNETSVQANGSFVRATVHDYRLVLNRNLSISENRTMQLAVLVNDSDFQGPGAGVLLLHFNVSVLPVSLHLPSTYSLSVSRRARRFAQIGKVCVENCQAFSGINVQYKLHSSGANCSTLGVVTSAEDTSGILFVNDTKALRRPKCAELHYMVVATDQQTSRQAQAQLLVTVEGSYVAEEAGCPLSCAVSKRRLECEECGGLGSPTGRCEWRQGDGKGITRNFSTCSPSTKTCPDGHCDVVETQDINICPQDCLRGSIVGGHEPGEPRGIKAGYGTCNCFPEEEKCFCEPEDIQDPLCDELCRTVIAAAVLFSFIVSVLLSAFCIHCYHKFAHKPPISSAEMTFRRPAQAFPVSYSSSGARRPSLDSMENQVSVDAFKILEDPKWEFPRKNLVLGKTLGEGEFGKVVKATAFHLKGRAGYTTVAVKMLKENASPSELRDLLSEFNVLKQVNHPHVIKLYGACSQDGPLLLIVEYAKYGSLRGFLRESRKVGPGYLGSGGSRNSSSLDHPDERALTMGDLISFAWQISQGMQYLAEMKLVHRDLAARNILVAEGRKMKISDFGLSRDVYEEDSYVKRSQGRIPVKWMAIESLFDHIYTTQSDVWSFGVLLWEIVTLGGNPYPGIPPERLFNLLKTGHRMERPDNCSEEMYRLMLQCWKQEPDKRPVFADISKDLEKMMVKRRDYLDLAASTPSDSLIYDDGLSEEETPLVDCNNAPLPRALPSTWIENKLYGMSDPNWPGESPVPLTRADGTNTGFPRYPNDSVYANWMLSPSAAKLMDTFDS
Chain of Mast/stem cell growth factor receptor Kit (Homo sapiens), P10721 [N822K] (P10721 whole entry N822K, the tested form may be a part): as the sequence (P10721 whole entry, the tested form may be a part) above, with N822K counted along it

CCC(=O)NCC1CCN(c2ccc(NC(=O)Nc3cccc(Oc4ccnc5cc(OC)c(OC)cc45)c3)cc2C(F)(F)F)CC1
GI50 (Homo sapiens): 23 nM | GI50 [1]: 57 nM | GI50 [2]: 63 nM | GI50 [3]: 40 nM | GI50 [4]: 73 nM | Activity [5]: 0.05% | Activity [6]: < 1% | Activity [7]: 0% | inhibition [8]: Active | EC50 [9]: < 100 nM | EC50 [10]: < 100 nM | solubility [11]: 35 µM (≈ 22.8 µg/mL) | TGI (BaF3 [12]): Dose-dependent effect | inhibition in vivo at 100 mg/kg/day (BaF3 [13]): 47.7% | TGI (BaF3 [14]): Active | Activity [15]: < 1%

— ChEMBL document CHEMBL4428071 (J Med Chem, 2016)
